One block for each compound: values may come before it.
What was measured:
Coagulation factor X [1] = target: T1, Coagulation factor X (Homo sapiens, UniProt P00742); experiment: In vitro inhibition of coagulation factor Xa.
How it was run: (§1)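 Enzyme was preincubated 1 h at room temperature with inhibitor across 14 concentrations (1 nM–100 μM final). A405 was read kinetically over 10 min at 37 °C. Percent inhibition came from the linear progress-curve slopes, typically in duplicate.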

Plasminogen [2] = target: T2, Plasminogen (Homo sapiens, UniProt P00747); experiment: Compound was tested for in vitro inhibitory activity against plasmin at 100 uM
T2 sequence (P00747 97-580 limits assumed): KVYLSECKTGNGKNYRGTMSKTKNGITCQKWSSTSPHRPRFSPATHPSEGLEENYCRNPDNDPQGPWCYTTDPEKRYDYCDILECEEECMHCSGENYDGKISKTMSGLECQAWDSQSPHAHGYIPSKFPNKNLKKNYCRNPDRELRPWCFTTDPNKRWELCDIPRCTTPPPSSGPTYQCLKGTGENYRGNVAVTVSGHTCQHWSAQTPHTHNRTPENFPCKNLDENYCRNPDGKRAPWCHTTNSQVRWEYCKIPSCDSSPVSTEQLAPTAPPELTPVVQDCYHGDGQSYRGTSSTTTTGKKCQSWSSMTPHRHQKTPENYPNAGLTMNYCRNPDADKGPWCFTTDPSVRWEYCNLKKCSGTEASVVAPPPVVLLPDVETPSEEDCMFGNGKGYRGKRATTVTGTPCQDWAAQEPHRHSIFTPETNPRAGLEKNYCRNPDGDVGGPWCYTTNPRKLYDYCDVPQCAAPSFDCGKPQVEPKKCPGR
T2 sequence (P00747 581-810 limits assumed): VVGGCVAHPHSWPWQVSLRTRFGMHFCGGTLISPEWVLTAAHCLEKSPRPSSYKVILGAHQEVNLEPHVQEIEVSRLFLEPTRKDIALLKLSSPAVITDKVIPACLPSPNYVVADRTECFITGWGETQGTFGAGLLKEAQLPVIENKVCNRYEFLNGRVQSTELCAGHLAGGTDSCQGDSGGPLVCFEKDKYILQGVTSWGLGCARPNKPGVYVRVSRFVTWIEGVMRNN

Serine protease 1 [3] = target: T3, Serine protease 1 (Homo sapiens, UniProt P07477); experiment: In vitro inhibitory activity against trypsin; how it was run: as §1
T3 sequence (P07477 whole entry): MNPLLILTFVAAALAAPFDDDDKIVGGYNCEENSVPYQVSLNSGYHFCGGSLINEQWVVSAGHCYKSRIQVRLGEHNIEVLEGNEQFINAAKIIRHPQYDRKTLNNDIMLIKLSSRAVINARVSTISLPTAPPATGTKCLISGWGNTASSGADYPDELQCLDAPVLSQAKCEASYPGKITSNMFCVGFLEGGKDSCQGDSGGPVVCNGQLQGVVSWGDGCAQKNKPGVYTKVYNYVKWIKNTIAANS

Prothrombin [4] = target: T4, Prothrombin (Homo sapiens, UniProt P00734); experiment: Inhibition of thrombin; how it was run: as §1
Canis familiaris [5] = experiment: effect on the time to occlusion(TO) in the dog electrolytic injury model at the 0 ug/kg/min to the artery; assay type: functional, Canis lupus familiaris
How it was run: (§2)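 Anesthetized dogs received electrolytic injury to the endothelium as the thrombotic stimulus in the femoral artery and a vein. Agent was infused continuously at 0 (control), 1.25, 2.5, 5 or 10 μg/kg/min. Time to occlusion was recorded up to a maximum of 240 min. n = 12 control, 4 at 1.25, and 5 at each other dose; mean ± SEM.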

Canis familiaris [6] = experiment: effect on the time to occlusion(TO) in the dog electrolytic injury model at the 2.5 ug/kg/min to the artery; assay type: functional, Canis lupus familiaris; how it was run: as §2
Homo sapiens [7] = species: Homo sapiens; experiment: In Vitro evaluation for the concentration for 2 fold prolongation of Prothrombin Time (PT) assay in human
Canis familiaris [8] = experiment: effect on the time to occlusion(TO) in the dog electrolytic injury model at the 5 ug/kg/min to the vein; assay type: functional, Canis lupus familiaris; how it was run: as §2
Oryctolagus cuniculus [9] = experiment: effect on the time to occlusion in the rabbit Veno-venous Shunt model by administering through intravenous (IV) bolus (60 ug/kg) + infusion (2 ug/kg/min); assay type: functional
How it was run: (§3)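 Rabbit veno-venous shunt containing cotton threads. Test agent was given as an iv bolus plus continuous infusion at the stated dose. The endpoint was time to occlusion of the shunt vessel, observed over a 2-h window. Incidence of occlusion per group was recorded. n = 5 per dose group, mean ± SE.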

Canis familiaris [10] = experiment: effect on the time to occlusion(TO) in the dog electrolytic injury model at the 5 ug/kg/min to the artery; assay type: functional, Canis lupus familiaris; how it was run: as §2
Canis familiaris [11] = experiment: effect on the time to occlusion(TO) in the dog electrolytic injury model at the 1.25 ug/kg/min to the vein; assay type: functional, Canis lupus familiaris; how it was run: as §2
[12] = target: Vitamin K-dependent protein C (Homo sapiens, UniProt P04070); experiment: Compound was tested for in vitro inhibitory activity against activated protein C
Sequence of Vitamin K-dependent protein C (P04070 43-197 limits assumed): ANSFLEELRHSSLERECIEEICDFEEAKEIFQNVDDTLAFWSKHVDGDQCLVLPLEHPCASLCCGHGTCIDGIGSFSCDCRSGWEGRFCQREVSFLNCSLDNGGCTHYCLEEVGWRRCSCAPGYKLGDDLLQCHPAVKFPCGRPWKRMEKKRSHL
Sequence of Vitamin K-dependent protein C (P04070 212-461 limits assumed): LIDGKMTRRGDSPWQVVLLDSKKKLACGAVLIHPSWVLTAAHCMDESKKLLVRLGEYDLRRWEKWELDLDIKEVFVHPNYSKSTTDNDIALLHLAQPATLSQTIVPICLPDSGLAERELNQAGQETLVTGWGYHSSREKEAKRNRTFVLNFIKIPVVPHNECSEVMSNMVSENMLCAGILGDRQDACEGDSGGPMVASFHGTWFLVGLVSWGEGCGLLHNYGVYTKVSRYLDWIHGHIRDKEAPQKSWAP

Canis familiaris [13] = experiment: effect on the time to occlusion(TO) in the dog electrolytic injury model at the 1.25 ug/kg/min to the artery; assay type: functional, Canis lupus familiaris; how it was run: as §2
Coagulation factor X [14] = target: T1, Coagulation factor X; experiment: Compound was tested for in vitro inhibitory activity against Prothrombinase
Canis familiaris [15] = experiment: effect on the time to occlusion(TO) in the dog electrolytic injury model at the 10 ug/kg/min to the artery; assay type: functional, Canis lupus familiaris; how it was run: as §2
[16] = target: T5, Coagulation factor VII (Homo sapiens) (UniProt P08709); experiment: Compound was tested for in vitro inhibitory activity against coagulation factor VII at 100 uM
T5 sequence (whole entry): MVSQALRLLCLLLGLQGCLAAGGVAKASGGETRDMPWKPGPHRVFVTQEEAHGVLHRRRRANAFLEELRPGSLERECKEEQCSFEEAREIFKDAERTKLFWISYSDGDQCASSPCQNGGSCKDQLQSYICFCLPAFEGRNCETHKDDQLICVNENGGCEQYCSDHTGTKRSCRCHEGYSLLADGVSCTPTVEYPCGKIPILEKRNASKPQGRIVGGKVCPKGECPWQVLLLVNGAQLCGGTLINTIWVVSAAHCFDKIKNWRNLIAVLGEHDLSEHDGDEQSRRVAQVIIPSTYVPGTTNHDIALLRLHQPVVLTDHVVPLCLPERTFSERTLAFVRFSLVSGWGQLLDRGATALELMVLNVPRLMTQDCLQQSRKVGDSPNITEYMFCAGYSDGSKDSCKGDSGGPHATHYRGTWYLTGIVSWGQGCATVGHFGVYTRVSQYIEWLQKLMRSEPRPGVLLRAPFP

Canis familiaris [17] = experiment: effect on the time to occlusion(TO) in the dog electrolytic injury model at the 2.5 ug/kg/min to the vein; assay type: functional, Canis lupus familiaris; how it was run: as §2
Oryctolagus cuniculus [18] = species: Oryctolagus cuniculus; experiment: In Vitro evaluation for the concentration for 2 fold prolongation of Prothrombin Time (PT) assay in rabbit; assay type: functional
How it was run: (§4)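 Clotting assays (PT or aPTT) used pooled plasma from the named species with added inhibitor. The value is the concentration giving a 2-fold prolongation of clotting time. Determinations were done in duplicate.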

Oryctolagus cuniculus [19] = species: Oryctolagus cuniculus; experiment: In Vitro evaluation for the concentration for 2 fold prolongation of Prolonged activated partial thromboplastin Time (aPTT) assay in rabbit; assay type: functional; how it was run: as §4
Canis familiaris [20] = experiment: effect on the time to occlusion(TO) in the dog electrolytic injury model at the 10 ug/kg/min to the vein; assay type: functional, Canis lupus familiaris; how it was run: as §2
Canis lupus familiaris [21] = species: Canis lupus familiaris; experiment: In Vitro evaluation for the concentration for 2 fold prolongation of Prolonged activated partial thromboplastin Time (aPTT) assay in dog
Oryctolagus cuniculus [22] = experiment: effect on the time to occlusion in the rabbit Veno-venous Shunt model by administering through intravenous (IV) bolus (90 ug/kg) + infusion (3 ug/kg/min); assay type: functional; how it was run: as §3
Canis lupus familiaris [23] = species: Canis lupus familiaris; experiment: In Vitro evaluation for the concentration for 2 fold prolongation of Prothrombin Time (PT) assay in dog
Plasminogen [24] = target: T2, Plasminogen; experiment: Compound was tested for in vitro inhibitory activity against plasmin; how it was run: as §1
[25] = Compound was tested for in vitro inhibitory activity against Chymotrypsinogen at 100 uM
Oryctolagus cuniculus [26] = experiment: effect on the time to occlusion in the rabbit Veno-venous Shunt model by administering through intravenous (IV) bolus (30 ug/kg) + infusion (1 ug/kg/min); assay type: functional; how it was run: as §3
Canis familiaris [27] = experiment: effect on the time to occlusion(TO) in the dog electrolytic injury model at the 0 ug/kg/min to the vein; assay type: functional, Canis lupus familiaris; how it was run: as §2
Homo sapiens [28] = species: Homo sapiens; experiment: In Vitro evaluation for the concentration for 2 fold prolongation of Prolonged activated partial thromboplastin Time (aPTT) assay in human; assay type: functional; how it was run: as §4
Prothrombin [29] = target: T4, Prothrombin; experiment: Inhibition of thrombin at 100 uM
Coagulation factor X [30] = target: T1, Coagulation factor X; experiment: Compound was tested for in vitro inhibitory activity against Coagulation factor X at 100 uM
Serine protease 1 [31] = target: T3, Serine protease 1; experiment: In vitro inhibitory activity against trypsin at 100 uM
Plasminogen [32] = target: T2, Plasminogen; experiment: Inhibition of plasmin at 100 uM

T1 sequence (P00742 41-179 limits assumed): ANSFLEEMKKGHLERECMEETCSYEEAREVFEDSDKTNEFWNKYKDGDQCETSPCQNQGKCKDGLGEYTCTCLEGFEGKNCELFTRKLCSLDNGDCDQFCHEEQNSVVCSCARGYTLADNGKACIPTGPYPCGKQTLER
T1 sequence (P00742 235-488 limits assumed): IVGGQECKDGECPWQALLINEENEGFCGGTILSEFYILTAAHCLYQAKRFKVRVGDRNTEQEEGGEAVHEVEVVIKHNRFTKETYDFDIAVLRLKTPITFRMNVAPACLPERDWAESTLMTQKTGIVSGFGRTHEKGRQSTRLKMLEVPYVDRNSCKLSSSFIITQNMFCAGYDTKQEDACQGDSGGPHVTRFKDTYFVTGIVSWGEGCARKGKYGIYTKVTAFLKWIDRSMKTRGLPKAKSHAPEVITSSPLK

SMILES: COc1ccc(C2Oc3ccccc3N(CCCCCN3C(C)CCCC3C)C2=O)cc1OC (stereo not drawn)
inhibition (Prothrombin [29]): 0% | inhibition (Coagulation factor X [30]): 31% | inhibition (Serine protease 1 [31]): 0% | inhibition (Plasminogen [32]): 0%

SMILES: N=C(N)c1cccc(C2Oc3ccccc3N(CCCCCN3CCCCC3)C2=O)c1 (stereo not drawn)
IC50 (Serine protease 1 [3]): 990 nM | IC50 (Prothrombin [4]): 3400 nM | IC50 (Coagulation factor X [1]): 53 nM | IC50 (Plasminogen [24]): 21 µM

SMILES: COc1ccc(C2Oc3ccccc3N(CCCCCN3C(C)CCCC3C)C2=O)cc1 (stereo not drawn)
IC50 (Coagulation factor X [1]): 4900 nM | inhibition (Prothrombin [29]): 29% | inhibition (Serine protease 1 [31]): 2.3% | inhibition (Plasminogen [32]): 19%

SMILES: CC(C)N(CCCCCN1C(=O)C(c2cccc(C(=N)N)c2)Oc2ccccc21)C(C)C (stereo not drawn)
inhibition (Plasminogen [2]): 72% | IC50 (Serine protease 1 [3]): 1200 nM | IC50 (Prothrombin [4]): 1200 nM | IC50 (Coagulation factor X [1]): 120 nM

SMILES: CC1CCCC(C)N1CCCCCN1C(=O)C(c2ccc(Cl)cc2)Oc2ccccc21 (stereo not drawn)
IC50 (Coagulation factor X [1]): 23000 nM | inhibition (Prothrombin [29]): 38% | inhibition (Serine protease 1 [31]): 46% | inhibition (Plasminogen [32]): 30%

SMILES: CC1CCCC(C)N1CCCCCN1C(=O)C(c2ccc(C(=N)NO)cc2)Oc2ccccc21 (stereo not drawn)
IC50 (Coagulation factor X [1]): 66000 nM | inhibition (Prothrombin [29]): 18% | inhibition (Serine protease 1 [31]): 8% | inhibition (Plasminogen [32]): 10%

SMILES: COc1cc(C2Oc3ccccc3N(CCCCCN3C(C)CCCC3C)C2=O)cc(OC)c1OC (stereo not drawn)
inhibition (Prothrombin [29]): 30% | inhibition (Coagulation factor X [30]): 30% | inhibition (Serine protease 1 [31]): 12% | inhibition (Plasminogen [32]): 20%

Now from value to compound, other results behind:

IC50 (Coagulation factor X [1]): 2800 nM
SMILES: CNC(=N)c1cccc(C2Oc3ccccc3N(CCCCCN3C(C)CCCC3C)C2=O)c1 (stereo not drawn)

inhibition (Plasminogen [2]): 85% | IC50 (Serine protease 1 [3]): 760 nM | IC50 (Prothrombin [4]): 910 nM | IC50 (Coagulation factor X [1]): 48 nM
SMILES: CC1CCC(C)N1CCCCCN1C(=O)C(c2cccc(C(=N)N)c2)Oc2ccccc21 (stereo not drawn)

IC50 [12]: 23 µM | IC50 (Coagulation factor X [14]): 4 nM | inhibition [16]: 32% | IC50 (Coagulation factor X [1]): 3 nM | IC50 (Plasminogen [24]): 8.4 µM | inhibition [25]: 24%
SMILES: CC1CCCC(C)N1CCCCCN1C(=O)C(c2cccc(C(=N)N)c2)Oc2ccccc21 (stereo not drawn)
TO (Canis familiaris [5]): 87 min | TO (Canis familiaris [6]): 167 min | Concentration (Homo sapiens [7]): 0.17 µM | TO (Canis familiaris [8]): 220 min | TO (Oryctolagus cuniculus [9]): 37 min | TO (Canis familiaris [10]): 240 min | TO (Canis familiaris [11]): 125 min | TO (Canis familiaris [13]): 148 min | TO (Canis familiaris [15]): 240 min | TO (Canis familiaris [17]): 144 min | Concentration (Oryctolagus cuniculus [18]): 0.33 µM | Concentration (Oryctolagus cuniculus [19]): 0.15 µM | TO (Canis familiaris [20]): 240 min | Concentration (Canis lupus familiaris [21]): 0.19 µM | TO (Oryctolagus cuniculus [22]): 98 min | Concentration (Canis lupus familiaris [23]): 0.57 µM | TO (Oryctolagus cuniculus [26]): 27 min | TO (Canis familiaris [27]): 120 min | Concentration (Homo sapiens [28]): 0.34 µM

IC50 (Coagulation factor X [1]): 5600 nM | inhibition (Prothrombin [29]): 19% | inhibition (Serine protease 1 [31]): 21% | inhibition (Plasminogen [32]): 11%
SMILES: CC1CCCC(C)N1CCCCCN1C(=O)C(c2cccc(C(=N)NO)c2)Oc2ccccc21 (stereo not drawn)

inhibition (Plasminogen [2]): 32% | inhibition (Prothrombin [29]): 68% | inhibition (Serine protease 1 [31]): 32%
SMILES: C/N=C(/N)c1cccc(C2Oc3ccccc3N(CCCCCN3C(C)CCCC3C)C2=O)c1 (stereo not drawn)

inhibition (Plasminogen [2]): 0% | inhibition (Prothrombin [29]): 15% | inhibition (Serine protease 1 [31]): 58%
SMILES: CC1CCCC(C)N1CCCCCN1C(=O)C(c2cccc(C(=N)NN3CCOCC3)c2)Oc2ccccc21 (stereo not drawn)

— ChEMBL document CHEMBL1133480, “Rational design, synthesis, and biological activity of benzoxazinones as novel factor Xa inhibitors” (J Med Chem, 2000)
